Experimental data from different studies.
Each line is one published result; the experiments were not run side by side.

Compound	target	assay	conditions	quantity	value
COc1ncccc1-c1cnn2ccc(N3CCN(C(=O)OC(C)C)CC3)nc12	Receptor-interacting serine/threonine-protein kinase 4 (RIPK4, Homo sapiens, UniProt P57078)	binding, competition with immobilised ligand	1 µM	remaining binding	70%
O=C(O)C(F)(F)C(F)(F)C(F)(F)C(F)(F)C(F)(F)C(F)(F)C(F)(F)F	Solute carrier family 22 member 11 (SLC22A11, Homo sapiens, UniProt Q9NSA0)	transporter uptake, substrate	pH 6.8	Km	9.95 µM
CC[C@@H]1CN2CC[C@@]3(O)C(=Nc4cccc(C)c43)[C@@H]2C[C@@H]1/C(=C\OC)C(=O)OC	Delta-type opioid receptor (OPRD1, Homo sapiens, UniProt P41143)	β-arrestin recruitment, agonist		Emax	> 100%
CCN(CC)CCCC[C@H](NC(=O)[C@H](CC(C)C)NC(=O)[C@H](C)NC(=O)[C@H](Cc1ccccc1)NC(=O)c1ccc(C(C)(C)C)cc1)C(=O)N[C@@H](CO)C(=O)OC	Histone acetyltransferase p300 (EP300, Homo sapiens, UniProt Q09472)	thermal stability, DSF	25 µM	ΔTm	0.7 °C
CNCCN1CCC(OCc2ccccc2)CC1	Protein arginine N-methyltransferase 6 (PRMT6, Homo sapiens, UniProt Q96LA8)	thermal stability, DSF	200 µM	ΔTm	11.3 °C
Cn1cc(-c2cc(F)cc(N3CCn4c(cc5c4CCCC5)C3=O)c2CO)cc(Nc2ccc(N3CCN(C4COC4)CC3)cn2)c1=O	Tyrosine-protein kinase ABL1 (ABL1, Homo sapiens, UniProt P00519, T315I)	enzyme activity, inhibitor	0.1 µM	inhibition	4%
Nc1ncc(-c2nc(N3CCOCC3)nc(N3CCOCC3)n2)c(C(F)F)n1	Androgen receptor (AR, Homo sapiens, UniProt P10275)	cell-free assay, radioligand	10 µM	remaining signal	89.3%
Cc1nn(C)cc1-c1nc2c(N3CCN(Cc4ccc(Cl)cc4)CC3)c(Cl)cnc2[nH]1	Tyrosine-protein kinase ABL1, non-phosphorylated (ABL1, Homo sapiens, UniProt P00519, F317L)	binding, competition with immobilised ligand	1 µM	remaining binding	100%
COc1ccc(S(=O)(=O)N(CC(=O)NO)CC(C)C)cc1	Neutrophil collagenase (MMP8, Homo sapiens, UniProt P22894)	enzyme activity, inhibitor	0.1 µM	inhibition	43%
C#Cc1n[nH]c2c(-c3cn(C(C)c4ccccn4)c(=O)[nH]c3=O)cc(F)cc12 (stereo not shown)	Insulin-like growth factor 1 receptor (IGF1R, Homo sapiens, UniProt P08069)	enzyme activity, inhibitor	1 µM	inhibition	-0.9%
